# KCC2 mod = KCC2 (human) Cl- transport modulation; Q9H2X9; KCC2 cells, thallium flux FluoZin-2 fluorescence; actives 2.2% (n = 190,000); B-score of Tl+ flux slope (higher = more flux/activation; lower = inhibition) at 10 µM; AID 1456;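 active = thallium flux slope and its plate-corrected score both differing from the plate sample mean at a set confidence after two filtering rounds, in either direction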;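 also: slope of fluorescence scaled to starting intensity during 10 to 20 s after thallium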
# KCNK3 block = human KCNK3 channel inhibition, primary screen; O14649; CHO-KCNK3 thallium flux, FluxOR fluorescence; stronger effect = lower value; B-score at 10 µM; actives 0.84% (n = 340,000);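 active = B-score under library mean minus 4 SD, starting fluorescence ratio at most library mean plus 5 SD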;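 also: more negative B-score means stronger inhibition of thallium flux through KCNK3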
# KCNQ1 inh = human KCNQ1 channel inhibition; P51787; CHO-K1 KCNQ1, FluxOR thallium flux fluorescence; stronger effect = higher value; B-score at 10 µM; actives 1.3% (n = 310,000); AID 2642;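 active = compounds whose thallium flux B-score, printed positive for inhibition, exceeds three library SD while starting fluorescence stays within three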;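 also: channel opened by potassium depolarization with thallium stimulus after 20 min compound exposure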
# hERG rescue = hERG (human) protection from proarrhythmic block; Q12809; CHO-hERG, FluxOR thallium flux, dofetilide IC70 present; activation (rescue from dofetilide block), less the hit threshold, % at 10 µM; actives 0.51% (n = 310,000); AID 1511;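 active = activation above the mean of controls blocked by dofetilide plus 5 SD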;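 also: thallium influx through hERG after potassium depolarization seen as dye fluorescence rise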
# KCNQ1 pot = potentiators or activators of human KCNQ1 potassium channel; P51787; CHO-K1 KCNQ1, thallium flux FluxOR fluorescence; stronger effect = higher value; B-score at 10 µM; actives 0.35% (n = 310,000);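 active = fluorescence ratio B-score, a plate-corrected score, at least three library SD, with initial intensity B-score within 5 SD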
#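 Assay system: CHO-K1 cells stably expressing KCNQ1; Medium: assay buffer with matched DMSO; Also added: K+/Tl+ depolarizing stimulus; Dosing: single dose; Timing: dye 90 min, compound 20 min, room temperature; Measured by: kinetic FluxOR thallium fluorescence, 10-s 1-Hz baseline, 110-s post-stimulus read; Read-out: peak-minus-minimum fluorescence over initial fluorescence, negative-control normalized, B-scored.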
# KCNK9 block = blocks the human KCNK9 two-pore domain potassium channel | AID 488922 | B-score at 10 µM | actives 1.2% (n = 310,000) | HEK293 KCNK9, FluxOR thallium flux fluorescence; stronger effect = lower value;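 active = ratio B-score over 3 SD below the library mean, with starting fluorescence within 5 SD of its mean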;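 also: negative B-score means less thallium flux so channel inhibition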
# Target sequence (Q9NPC2 whole entry, looked up, the tested form may be a part): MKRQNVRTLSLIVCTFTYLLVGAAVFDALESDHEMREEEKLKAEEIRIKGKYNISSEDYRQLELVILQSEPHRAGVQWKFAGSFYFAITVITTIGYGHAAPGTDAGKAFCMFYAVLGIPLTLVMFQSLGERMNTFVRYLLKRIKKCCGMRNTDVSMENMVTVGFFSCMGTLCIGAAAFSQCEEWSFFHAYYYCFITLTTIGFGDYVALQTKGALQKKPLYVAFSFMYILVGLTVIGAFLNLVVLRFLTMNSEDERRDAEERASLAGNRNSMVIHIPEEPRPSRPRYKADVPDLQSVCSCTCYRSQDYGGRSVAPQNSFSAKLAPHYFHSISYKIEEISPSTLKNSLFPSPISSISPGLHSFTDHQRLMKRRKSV
# KCNK9 inh conf = confirmation of human KCNK9 potassium channel inhibitors. actives 43% (n = 4,900). HEK293 KCNK9 cells, FluxOR thallium flux fluorescence. AID 492992. shares compounds with KCNK9 block. inhibition, % at 10 µM;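 active = thallium signal inhibited by more than 5 SD of the compound-free buffer control wells, on both duplicate plates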;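 also: 0% = assay buffer control wells without compound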
# Kir21 sel = tests whether KCNK9 modulators also affect mouse Kir2.1. AID 492993. inhibition, % at 10 µM. actives 4% (n = 4,900). shares compounds with KCNK9 block. Kir2.1 cells, FluxOR thallium flux fluorescence;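 active = thallium signal drop more than 5 SD beyond the mean of the no-compound control wells, seen in both duplicate plates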;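 also: signal is fluorescence rise after thallium addition divided by baseline fluorescence; plate controls were assay buffer only for no effect and full block by chlorpromazine control for full effect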
# HEK293 Tl ctr = second counter-screen for KCNK9 modulators: effect in non-induced cells. shares compounds with KCNK9 block. non-induced KCNK9-HEK293, FluxOR thallium flux. inhibition, % at 10 µM. actives 40% (n = 4,900);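 active = thallium signal drop beyond 5 SD of the untreated control mean, on both duplicate plates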;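 also: plate controls were buffer only IC0 wells for no effect and SID17386958 at its maximal inhibitory level for full effect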
# * = called active by the depositor; i = inactive; nt = no result given. Shown are actives, neighbours in structure and some others; about 4.1% of the full set was active somewhere.
SMILES,KCC2 mod,KCNK3 block,KCNQ1 inh,hERG rescue,KCNQ1 pot,KCNK9 block,KCNK9 inh conf,Kir21 sel,HEK293 Tl ctr
COc1cc(/C=N/OCC(=O)NC23CC4CC(CC(C4)C2)C3)ccc1OCc1ccccc1,-0.13,i,i,-5,i,i,i,i,26%*
CCc1ccc(Nc2nnc(SC(C)C(=O)NC3CC3)s2)cc1 (stereo not drawn),nt,i,nt,nt,nt,nt,nt,nt,nt
O=C(Nc1cccc2cccnc12)c1cccc([N+](=O)[O-])c1,nt,i,i,-9,i,i,nt,nt,nt
O=C(c1ccccc1Sc1ccccc1[N+](=O)[O-])N1CCCCC1,nt,i,i,4,i,i,i,i,i
COCC1CCN(C(=O)c2cc(COc3ccc4c(c3)CCCC4)on2)C1 (stereo not drawn),nt,i,i,-13,i,i,i,i,i
Cc1ccc(CSCC(=O)Nc2cc(S(=O)(=O)N3CCOCC3)ccc2OCC(F)(F)F)cc1,nt,i,nt,nt,nt,nt,nt,nt,nt
CC(C)N(Cc1ccccc1)C(=O)CCc1ccccc1,-0.69,i,i,-6,i,i,i,i,i
O=C(CSc1nc2ccc(NC(=O)c3ccccc3C(=O)O)cc2s1)Nc1ccc(F)c([N+](=O)[O-])c1,nt,i,i,0,i,i,nt,nt,nt
CCCCC(=O)NCCc1cc2c(OC)ccc(OC)c2[nH]c1=O,0.67,i,i,-10,i,i,i,i,i
COc1ccc(OC)c(Nc2nc(C3CC3)nc3c2nnn3Cc2ccccc2)c1,-0.3,i,i,-10,i,i,i,i,i
COc1ccc(Cn2nc(C)n(N(C)c3ncc(C(F)(F)F)cc3Cl)c2=O)cc1,-0.42,i,i,-5,i,i,i,i,i
CCOC(=O)[C@@H]1[C@H]2COc3ccc(Br)cc3[C@@H]2N2C(=O)N(c3ccc(Cl)cc3)C(=O)[C@@]12C,nt,i,nt,nt,nt,nt,nt,nt,nt
CC(C)(C)C1CCc2c(sc3c2C(=O)NC(c2ccco2)N3)C1 (stereo not drawn),-0.21,i,i,2,i,i,i,i,i
CCN(CC)C(=O)CSc1n[nH]c(=O)n1CCc1ccccc1,nt,i,i,-8,i,i,nt,nt,nt
CC(=O)c1ccc(OC(=O)CCN2c3ccccc3Sc3ccccc32)cc1,-0.88,i,i,-7,i,-12*,74%*,i,28%*
COc1ccc(/C=C/c2nc(N)nc(-c3ccccc3O)n2)cc1OC,0.64,i,i,-12,i,i,nt,nt,nt
CCN1CCN(C(=O)c2ccc3c(=O)n(C4CCCC4)c(=S)[nH]c3c2)CC1,nt,i,i,-11,i,i,nt,nt,nt
CCCCOC(=O)CSC(=S)N(C)Cc1cccs1,-1.9,i,i,-10,i,i,i,i,i
Cc1c2ccccc2cc[n+]1CCCS(=O)(=O)[O-],0.18,i,i,-10,i,i,nt,nt,nt
O=C(Cc1ccc(Br)cc1)OCC(=O)N1CCc2ccccc2C1,-1.7,i,i,-2,i,i,i,i,i
Cc1ccc(NC(=O)NCc2cccn2C)cc1C,nt,i,i,-4,i,i,nt,nt,nt
CON/C=C(\C=Nc1ccc(Cl)cc1Cl)c1ncc(C(F)(F)F)cc1Cl,nt,i,i,-9,i,i,nt,nt,nt
COC(=O)c1c(NC(=O)Cc2ccccc2)sc2c1C(C(=O)OC)CC2 (stereo not drawn),-0.16,i,i,-22,i,i,i,i,i
N#C/C(=C\c1c(Cl)cccc1Cl)c1nc2ccccc2o1,0.15,i,i,-14,i,i,i,i,i
O=C(c1cccc(S(=O)(=O)Nc2ccccc2Cl)c1)N1CCC1,nt,i,i,-6,i,i,nt,nt,nt
SMILES,KCC2 mod,KCNK3 block,KCNQ1 inh,hERG rescue,KCNQ1 pot,KCNK9 block,KCNK9 inh conf,Kir21 sel,HEK293 Tl ctr
O=C(c1ccco1)N1CCCC(N2CCN(c3cccc(C(F)(F)F)c3)CC2)C1 (stereo not drawn),nt,i,i,-18,i,i,i,i,i
COc1ccccc1C(=O)N/N=C/C(C)=C/c1ccccc1,nt,i,i,-6,i,-10*,48%*,i,30%*
COc1ccc(C(=O)C2CCCN(C(=O)c3cccnc3OC)C2)c(C)c1 (stereo not drawn),1.4,i,i,-12,i,i,i,i,i
CCC(C)(C)NC(=O)C(c1cccs1)N(C(=O)c1ccn[nH]1)c1ccccc1 (stereo not drawn),nt,i,i,-9,i,i,nt,nt,nt
CSc1nc(N)c(C(=O)Nc2ccc([N+](=O)[O-])cc2)s1,0.56,i,i,-1,i,i,nt,nt,nt
NC(=S)NN=C1C=CCCC1,nt,i,nt,nt,nt,nt,nt,nt,nt
CC(C)(C)OC(=O)COc1cc(O)c2c(=O)cc(-c3ccccc3)oc2c1,-0.68,i,10*,-10,i,-12*,43%*,i,34%*
COC(=O)c1ccc(OC)c(CN2CCCN(Cc3cc(C)ccc3C)S2(=O)=O)c1,nt,i,i,-5,i,-17*,62%*,i,28%*
Clc1ccccc1OCCN1CCC(Cc2ccccc2)CC1,1.4,i,i,-12,i,i,i,i,i
C=C1CCC2C(C)(C)[C@H](O)CC[C@@]2(C)[C@@H]1COc1cc(=O)oc2ccccc12 (stereo partly drawn),0.12,i,i,-19,i,-13*,60%*,i,26%*
CSc1ncc(C(C)=O)c(C)n1,1.1,i,i,-8,i,i,nt,nt,nt
Cc1cc(Oc2cnn(C(C)(C)C)c(=O)c2Cl)cc(C(C)C)c1,nt,i,i,-21,i,i,i,i,i
N/C(=N\OC(=O)c1ccc([N+](=O)[O-])cc1)c1cccnc1,0.32,i,i,-6,i,i,nt,nt,nt
O=C(COC(=O)c1n[nH]c2ccccc12)NCCc1ccccc1,nt,i,nt,nt,nt,nt,nt,nt,nt

# High-throughput results from PubChem.
